SKKanGAS inh: S. pyogenes SKKanGAS growth inhibitors in kanamycin, primary screen, streptokinase expression inhibitor project, SKKanGAS strain, BacTiter-Glo luminescence; 6 h; inhibition, % at 7.5 µM; 1.3% of 300,000 active;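 active = mean replicate score, as percent of positive control median, at least 50; inconclusive = mean below 50 but one replicate at or above 50; inactive = mean and every replicate below 50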;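 also: strain carries kanamycin resistance gene driven by streptokinase promoter and grows in 40 µg/ml kanamycin; loss of luminescence reflects streptokinase promoter inhibition or plain growth inhibition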
HIF activator: HIF pathway transcriptional activators, primary screen, cell-based, U2OS HRE-luciferase, luminescence; U2OS HRE-luciferase reporter; normalized: DMSO 0%, desferrioxamine 100%; 0.32% of 300,000 active; AID 1910, 2009; activation, % at 7.5 µM (by protocol);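 active = mean activation of at least 10% of the iron chelator positive control signal, with at least half of replicates also reaching 10%; inconclusive = mean and replicate majority disagree about reaching 10%; inactive = mean and most replicates under 10%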
PfHsp90 yeast 2: growth inhibition of PfHsp90-expressing yeast, primary screen, antimalarial PfHsp90 inhibitor project, S. cerevisiae, BacTiter-Glo luminescence, single point, set 2 | BacTiter-Glo ATP, 48 h; yeast lacking PDR1 and PDR3 efflux regulators | inhibition, % at 9.4 µM | 0.32% of 310,000 active;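 active = every replicate shows inhibition above about 80%, whatever the replicate mean, limit read from the data; inconclusive = mean inhibition reaches the set limit but some replicate falls short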
Beta apoptosis: inhibitors of cytokine-induced beta cell apoptosis, primary screen, luminescence; INS-1E cytokine-induced death, ATP luminescence, 48 h; percent of positive-control rescue, neutral wells zero; protection from apoptosis, % (concentration not given with the values); 0.8% of 300,000 active;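 active = Every replicate reaches about 75%, or at least half do and their mean reaches it too, limit read from the data; inconclusive = At least half of replicates reach the limit but their mean does not; inactive = Under half of replicates reach the limit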;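 also: higher means more ATP so stronger rescue from cytokine killing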
CSC inhib: cancer stem cell viability inhibitors, primary screen, luminescence. cancer stem cell-like cells viability. inhibition, % at 7.5 µM. 1.1% of 300,000 active; in the data active = inhibition above about 75%; inconclusive = no clear call, values can overlap the other calls; tested in HMLE shEcad cells
T cruzi inh: inhibitors of intracellular T. cruzi growth, primary screen, luminescence, NIH3T3 host cells; T. cruzi beta-gal in NIH3T3, 90 h; AID 1885, 2009; inhibition, % (concentration not given with the values); 1.4% of 300,000 active;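 active = mean inhibition across valid replicates above about 55%, limit read from the data; inconclusive = mean below that limit but half or more replicates reach it; inactive = mean below it, under half of replicates reach it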;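 also: signal also drops with host cell toxicity which is not excluded here; higher percent means less beta-gal luminescence so fewer parasites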
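Assay system: NIH/3T3 host cells with β-galactosidase reporter T. cruzi; input: 5,000 host fibroblasts per well; compound: single 50 nL compound addition per well in DMSO; timing: ≥90 h infection period, 3 h prior cell attachment; measured by: GalScreen β-gal luminescence, detergent lysis, 60 min; evaluation: percent inhibition of parasite-derived β-gal signal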
Numbers stand for hits; - = inactive; ? = inconclusive; . = no result given; ! = a repeat was not active. An excerpt weighted towards active compounds, which were near 3.6% of everything screened.

SMILES	SKKanGAS inh	HIF activator	PfHsp90 yeast 2	Beta apoptosis	CSC inhib	T cruzi inh
O=C(Cc1ccc(F)cc1)Nc1c(C(=O)N2CCN(c3ncccn3)CC2)oc2ccccc12	-	-	-	-	-	-
c1csc(Cc2nc(-c3ccc(-n4cccc4)cc3)no2)c1	-	-	-	.	.	-
C/C(=N\NC(=O)c1ccc(Cl)cc1)c1ccc(Br)s1	-	-	-	-	-	58
COc1ccc2cc3cc(C(=O)NCCN4CCN(c5ccccc5F)CC4)oc3nc2c1	-	-	-	-	-	-
CC[C@@H](C)[C@H](NC(=O)OC(C)(C)C)c1nnc(S(=O)(=O)Cc2cc(C)ccc2C)o1	51.7	-	105.6	-	-	-
O=C(NCc1cc2ccccc2[nH]1)c1ccccc1F	-	-	-	-	-	-
O=C(NC1CCCC1)C(c1ccncc1)N(Cc1ccco1)C(=O)c1ccc(-c2ccccc2)[nH]1 (centres undefined)	-	-	-	-	-	56
O=C1OC(c2cccs2)=N/C1=C\c1ccc(-c2cccc(Cl)c2)o1	-	-	-	-	-	-
CCN(CC)C(=O)c1ccc(NS(=O)(=O)c2ccc3[nH]c(=O)[nH]c3c2)cc1	-	-	-	-	-	-
O=C1/C(=C\c2ccc(Cl)c(Cl)c2)CN(C(=O)CCN2CCOCC2)C/C1=C/c1ccc(Cl)c(Cl)c1	.	.	107	.	.	.
COc1cccc(C(=O)Nc2ccccc2)c1	-	-	-	-	-	-
COc1ccc(-c2ccc([C@H]3[C@@H]4C=CCC[C@@]4(C)C(=O)N3Cc3ccccc3)c(F)c2)cc1OC	52	-	-	-	-	67
NNC(=S)NCc1ccco1	-	-	-	-	-	-
CCOC(=O)c1nnc(-c2ccccc2)nc1N1CC(C)OC(C)C1 (centres undefined)	-	-	-	-	-	-
CCCNC(=O)c1c(N)n(-c2cccc(OC)c2)c2nc3ccccc3nc12	-	-	.	104	-	-
CC1CC(C)CN(Cc2nc(N)nc(Nc3ccc4ccccc4c3)n2)C1 (centres undefined)	52	-	-	-	-	-
CC(=O)Oc1ccc2c(=O)c(-c3nc4ccccc4s3)coc2c1	-	-	.	-	84	-
Cc1cc(C)cc(NC(N)=S)c1	-	-	-	-	-	-
CCc1ccc(NC(=O)c2nc(S(=O)(=O)Cc3ccccc3)ncc2Cl)cc1	-	-	99	-	105	-
COc1ccc(-c2nc3ccccc3nc2-c2ccccc2)cc1	-	-	-	-	-	-
COc1ccc(SCCCn2c(=O)c3c(ncn3C)n(C)c2=O)cc1	-	-	-	-	-	-
O=C(N=C1SC2CS(=O)(=O)CC2N1Cc1ccccc1)C1CCCCC1 (centres undefined)	-	-	-	-	-	-
O=C1C=C(c2ccc(F)cc2OCc2ccccc2)C[C@@H](c2ccc(Cl)cc2)C1	.	.	-	111	-	.
O=C(Nc1ccnn1C1CCN(C/C=C/c2ccccc2)CC1)C1CCCC1	-	-	-	-	-	-
CCn1ccnc1CN1CCc2c([nH]c3ccccc23)C1C(C)(C)C (centres undefined)	-	-	-	-	-	-
Cc1[nH]c2ccccc2c1/C=C/c1nc2ccccc2c(=O)n1CCO	-	-	-	-	-	-
c1cc2cc(-c3c(-c4ccc5c(c4)OCO5)noc3-c3ccsc3)ccc2[nH]1	-	-	-	-	120.8	-
Cc1ccc(Nc2nc(-c3sc(C)nc3C)cs2)cc1	-	-	-	-	-	-
CCCNC(=O)c1nnsc1S(=O)c1ccc(Cl)cc1 (centres undefined)	-	-	105.0	.	.	66.9
O=C(c1ccc(Cl)cc1)c1cnc(Nc2ccccc2Cl)s1	75.3	-	-	-	-	-
